The results in this text go back to ChEMBL document CHEMBL3853290, “Sesquiterpenoids Isolated from Two Species of the Asteriscus Alliance” (J Nat Prod, 2016).

Holding throughout (assay type): functional, cell-based
Assay [1] is described as follows: (§1) Cytotoxicity against human MOLT3 cells assessed as cell growth inhibition after 72 hrs by MTT assay. To be noted: MOLT-3, 72 h. Put shortly: (§2)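 Cells from DSMZ, grown in RPMI 1640 with 2 mM L-glutamine and 10% heat-inactivated FBS. 1 × 10^4 exponentially growing cells per well exposed to a range of compound concentrations. MTT (0.5 mg/mL) added, 4 h at 37 °C, then 10% SDS in 0.05 M HCl overnight at room temperature in the dark. Absorbance read at 570 nm. IC50 from nonlinear regression, means ± SE of ≥3 independent experiments in triplicate. Etoposide as positive control.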

A short description of assay [2]: Cytotoxicity against human HL60 cells assessed as cell growth inhibition after 72 hrs by MTT assay. To be noted: HL-60, 72 h. The procedure, abridged:
as §2
A general note: Tetrazolium assays rely on reduction of a dye to a coloured formazan, in cell work by metabolically active cells.

The subject of a further assay is MOLT-3. The description is as §1. Put shortly: as §2

Consider `CC1(C)C[C@@H]2C(=O)[C@](C)(O)/C=C\C[C@@H]3C(=O)O[C@H]1[C@@H]32`, for which the half-inhibitory concentration (IC50) in assay [1] and in assay [2] was more than 10 µM each time.
Regarding `CCO[C@H]1CCC2=C[C@H](OC2=O)C(C)(C)/C=C\C(=O)[C@H]1C`, the half-inhibitory concentration (IC50) in assay [1] and in assay [2] was more than 10 µM each time.
Take `C/C1=C/CC[C@]23O[C@H]2[C@H](OC3=O)C(C)(C)/C=C/C1=O`: the IC50 in assay [1] and in assay [2] was more than 10 µM each time.
With `C[C@@H]1C(=O)/C=C\C(C)(C)[C@@H]2C=C(CC[C@@H]1O)C(=O)O2`, the IC50 in assay [1] and in assay [2] was more than 10 µM each time.
For the molecule `COc1cc([C@@H]2c3cc4c(cc3[C@@H](O[C@@H]3O[C@@H]5CO[C@@H](C)O[C@H]5[C@H](O)[C@H]3O)[C@H]3COC(=O)[C@H]23)OCO4)cc(OC)c1O` [ETOPOSIDE], the concentration for half-maximal inhibition (IC50) came to 0.7 µM in assay [1] and 0.5 µM in assay [2].
For `CC1(C)/C=C\C(=O)[C@@]2(C)O[C@H]2CCC2=C[C@@H]1OC2=O`, the “growth inhibition (GI)” value with MOLT-3 is “Dose-dependent effect”. The half-inhibitory concentration (IC50) amounted to 4.1 µM in assay [1] and 5.4 µM in assay [2].

A word on the IC50: it is the concentration that gives 50% inhibition.
